According to ChEMBL document CHEMBL1132157 (J Med Chem, 1999):

Assays:
[1] = target: T1, 5-hydroxytryptamine receptor 1D (Homo sapiens, UniProt P28221); assay: Agonist-induced [35S]- GTPgammaS binding in CHO cells stably transfected with 5-hydroxytryptamine 1D receptor; type: cell-based
Procedure, shortened: (§1)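 Membranes from thawed CHO cells with human 5-HT1D, prepared in ice-cold 20 mM Hepes/EDTA at pH 7.4, spun at 40000g. Assay buffer: 100 mM NaCl, 10 mM MgCl2, 0.1% ascorbate, 10 μM pargyline. GDP 100 μM plus drug, 20 min at 30 °C, then ice 15 min. Then 100 pM [35S]GTPγS, 30 min at 30 °C, filtration. Emax is taken as % of maximal 5-HT response; duplicates, 2–5 occasions.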

[2] = Ratio of IC50 for human 5-HT1B to human 5-HT1D receptors
[3] = target: T1, 5-hydroxytryptamine receptor 1D; assay: Displacement of [3H]5-HT binding to cloned human 5-hydroxytryptamine 1D receptor stably expressed in CHO cells; type: cell-based
Procedure, shortened: (§2)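 Membranes from thawed CHO cells with human 5-HT1B or 5-HT1D, washed in 50 mM Tris-HCl pH 7.7, preincubated 10 min at 37 °C to remove endogenous 5-HT. Buffer holds 0.1% ascorbate, 10 μM pargyline and 4 mM CaCl2. Uses 2.0 nM [3H]5-HT, 30 min at 37 °C; 10 μM 5-HT defines nonspecific binding. Filtration; IC50 by nonlinear regression; duplicates, 2–5 occasions.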

[4] = target: 5-hydroxytryptamine receptor 1B (Homo sapiens, UniProt P28222); assay: Displacement of [3H]5-HT binding to cloned 5-hydroxytryptamine 1B receptor stably expressed in CHO cells; type: cell-based; procedure, shortened: as §2
Sequence of 5-hydroxytryptamine receptor 1B (P28222 whole entry): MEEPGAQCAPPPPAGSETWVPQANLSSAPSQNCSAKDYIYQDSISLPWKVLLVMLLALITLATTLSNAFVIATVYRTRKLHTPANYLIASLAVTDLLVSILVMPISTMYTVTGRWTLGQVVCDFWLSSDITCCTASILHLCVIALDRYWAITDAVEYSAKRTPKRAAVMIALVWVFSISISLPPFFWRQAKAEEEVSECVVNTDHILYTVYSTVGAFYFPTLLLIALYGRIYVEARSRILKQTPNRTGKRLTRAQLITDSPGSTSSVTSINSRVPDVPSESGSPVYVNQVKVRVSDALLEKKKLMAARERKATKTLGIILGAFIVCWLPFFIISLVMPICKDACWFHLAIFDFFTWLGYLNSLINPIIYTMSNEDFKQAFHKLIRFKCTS

[5] = target: T1, 5-hydroxytryptamine receptor 1D; assay: Maximum stimulation of [35S]GTP-gamma-S, binding in CHO cells expressing human 5-HT-1d relative to 5-HT; type: functional, cell-based; procedure, shortened: as §1

T1 sequence (P28221 whole entry): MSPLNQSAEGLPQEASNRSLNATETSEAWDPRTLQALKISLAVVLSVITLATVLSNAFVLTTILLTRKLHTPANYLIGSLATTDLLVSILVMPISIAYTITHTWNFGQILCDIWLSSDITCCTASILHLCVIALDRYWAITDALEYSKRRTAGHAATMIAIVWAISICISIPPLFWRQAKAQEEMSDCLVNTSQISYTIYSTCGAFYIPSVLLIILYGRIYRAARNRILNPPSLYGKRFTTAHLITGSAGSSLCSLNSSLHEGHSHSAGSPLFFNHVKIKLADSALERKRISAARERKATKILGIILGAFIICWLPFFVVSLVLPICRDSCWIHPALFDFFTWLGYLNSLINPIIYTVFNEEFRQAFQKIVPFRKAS

EC50 [1] [nM] | Selectivity [2] | IC50 [3] [nM] | IC50 [4] [nM] | Efficacy [5] [%] | Compound
4.2 | 23 | 1.5 | 35 | 93 | CN(Cc1ccsc1)C1CCN(CCCc2c[nH]c3ccc(-n4cnnc4)cc23)CC1
1.8 | 82 | 0.5 | 41 | 115 | CC(C)=CCN(C)C1CCN(CCCc2c[nH]c3ccc(-n4cnnc4)cc23)CC1
 | 12 | 5.7 | 66 |  | CC(=O)Nc1ccc(CCN(C)C2CCN(CCCc3c[nH]c4ccc(-n5cnnc5)cc34)CC2)cc1
 | 2.4 | 17 | 40 |  | CC(=O)Nc1ccc(C(=O)N(C)CC2CCN(CCCc3c[nH]c4ccc(-n5cnnc5)cc34)CC2)cc1
1 | 53 | 0.9 | 48 | 85 | C[C@@H](O)[C@H](NC1CCN(CCCc2c[nH]c3ccc(-n4cnnc4)cc23)CC1)c1ccccc1
4.7 | 220 | 1.9 | 410 | 65 | c1ccc(C2CCCCN2C2CCN(CCCc3c[nH]c4ccc(-n5cnnc5)cc34)CC2)cc1 (stereo not drawn)
 | 13 | 5.9 | 79 |  | OC[C@H](NCC1CCN(CCCc2c[nH]c3ccc(-n4cnnc4)cc23)CC1)c1ccccc1
25 | 31 | 8.9 | 280 | 68 | c1ccc2c(c1)CCC2NC1CCN(CCCc2c[nH]c3ccc(-n4cnnc4)cc23)CC1 (stereo not drawn)
 | 9.2 | 2.6 | 24 |  | CC(C)=CCCN(C)C1CCN(CCCc2c[nH]c3ccc(-n4cnnc4)cc23)CC1
 | 1.1 | 5.9 | 6.2 |  | CN(CC1CCN(CCCc2c[nH]c3ccc(-n4cnnc4)cc23)CC1)C(=O)Nc1ccccc1
 | 6.7 | 1.5 | 10 |  | CN(C1CCN(CCCc2c[nH]c3ccc(-n4cnnc4)cc23)CC1)S(=O)(=O)c1ccccc1
0.8 | 140 | 0.7 | 100 | 74 | OC[C@H](NC1CCN(CCCc2c[nH]c3ccc(-n4ccnc4)cc23)CC1)c1ccccc1
 | 5.4 | 14 | 76 |  | c1ccc(CNC2CCN(CCCc3c[nH]c4ccc(-n5cnnc5)cc34)CC2)nc1
6 | 73 | 6.3 | 460 | 83 | O=C1N[C@@H](Cc2ccc3[nH]cc(CCCN4CCC(N[C@@H](CO)c5ccccc5)CC4)c3c2)CO1
6.2 | 26 | 4.2 | 110 | 65 | C[C@@H](NC1CCN(CCCc2c[nH]c3ccc(-n4ccnc4)cc23)CC1)c1ccccc1
 | 64 | 1.4 | 89 |  | COC[C@H](NC1CCN(CCCc2c[nH]c3ccc(-n4cnnc4)cc23)CC1)c1ccc(F)cc1
 | 14 | 6 | 85 |  | CN(CC1CCN(CCCc2c[nH]c3ccc(-n4cnnc4)cc23)CC1)[C@@H](CO)c1ccccc1
 | > 37 | 270 | > 10000 |  | O=C(c1ccc(F)cc1)C1CCN(CCn2c(=O)[nH]c3ccccc3c2=O)CC1 [KETANSERIN]
 | 13 | 4.4 | 58 |  | C[C@H](NCC1CCN(CCCc2c[nH]c3ccc(-n4cnnc4)cc23)CC1)c1ccccc1
7.6 | 26 | 4.6 | 120 | 76 | c1ccc(CNC2CCN(CCCc3c[nH]c4ccc(-n5cnnc5)cc34)CC2)cc1
 | 14 | 12 | 170 |  | CC(=O)Nc1ccc(CCNC2CCN(CCCc3c[nH]c4ccc(-n5cnnc5)cc34)CC2)cc1
7.1 | 17 | 4.5 | 78 | 65 | c1cc(CNC2CCN(CCCc3c[nH]c4ccc(-n5cnnc5)cc34)CC2)co1
32 | 57 | 23 | 1300 | 76 | OC[C@H](NC1CCN(CCCc2c[nH]c3ccc(Cn4cncn4)cc23)CC1)c1ccccc1
 | 5.9 | 1.5 | 8.9 |  | CC(=O)Nc1ccc([C@@H](C)NCC2CCN(CCCc3c[nH]c4ccc(-n5cnnc5)cc34)CC2)cc1
 | 10 | 3.4 | 34 |  | OC[C@@H](NCC1CCN(CCCc2c[nH]c3ccc(-n4cnnc4)cc23)CC1)c1ccccc1
 | 8.1 | 8.1 | 66 |  | CN(Cc1ccc(S(C)(=O)=O)cc1)CC1CCN(CCCc2c[nH]c3ccc(-n4cnnc4)cc23)CC1

EC50 [1] [nM] | Selectivity [2] | IC50 [3] [nM] | IC50 [4] [nM] | Efficacy [5] [%] | Compound
 | 9.6 | 9.3 | 89 |  | CN(Cc1ccco1)C1CCN(CCCc2c[nH]c3ccc(-n4cnnc4)cc23)CC1
1.3 | 23 | 1.1 | 25 | 78 | c1ccc2c(c1)CCC2NCC1CCN(CCCc2c[nH]c3ccc(-n4cnnc4)cc23)CC1 (stereo not drawn)
 | 7.8 | 18 | 140 |  | CN(C(=O)Nc1ccccc1)C1CCN(CCCc2c[nH]c3ccc(-n4cnnc4)cc23)CC1
 | 5.3 | 19 | 100 |  | CC(=O)Nc1ccc(CN(C)C2CCN(CCCc3c[nH]c4ccc(-n5cnnc5)cc34)CC2)cc1
5.6 | 18 | 1.6 | 28 | 101 | c1ccc(CNCC2CCN(CCCc3c[nH]c4ccc(-n5cnnc5)cc34)CC2)cc1
 | 12 | 22 | 260 |  | CN(CC1CC1)C1CCN(CCCc2c[nH]c3ccc(-n4cnnc4)cc23)CC1
5 | 15 | 3 | 45 | 75 | CC(=O)Nc1ccc(CNC2CCN(CCCc3c[nH]c4ccc(-n5cnnc5)cc34)CC2)cc1
 | 67 |  |  |  | CN(Cc1ccccc1)C1CCN(CCCc2c[nH]c3ccc(-n4cnnc4)cc23)CC1
 | 30 | 0.9 | 27 | 93 | CN(Cc1ccccc1)CC1CCN(CCCc2c[nH]c3ccc(-n4cnnc4)cc23)CC1
 | 8.1 | 37 | 300 |  | O[C@H]1Cc2ccccc2C1NC1CCN(CCCc2c[nH]c3ccc(-n4cnnc4)cc23)CC1 (stereo partly drawn)
13 | 5.8 | 24 | 140 | 80 | c1cc(CNC2CCN(CCCc3c[nH]c4ccc(-n5cnnc5)cc34)CC2)ccn1
 | 7.8 | 18 | 140 |  | CN(Cc1ccc(S(C)(=O)=O)cc1)C1CCN(CCCc2c[nH]c3ccc(-n4cnnc4)cc23)CC1
3 | 16 | 0.6 | 9.3 | 99 | CC(=O)Nc1ccc([C@H](C)NCC2CCN(CCCc3c[nH]c4ccc(-n5cnnc5)cc34)CC2)cc1
 | 16 | 20 | 320 |  | C=CCN(C)C1CCN(CCCc2c[nH]c3ccc(-n4cnnc4)cc23)CC1
 | 10 | 1.4 | 14 |  | C[C@@H](NCC1CCN(CCCc2c[nH]c3ccc(-n4cnnc4)cc23)CC1)c1ccccc1
 | 8.7 | 1.5 | 13 |  | CN(C)C[C@H](NC1CCN(CCCc2c[nH]c3ccc(-n4cnnc4)cc23)CC1)c1ccccc1
8.9 | 25 | 8.1 | 200 | 87 | CN(Cc1ccoc1)C1CCN(CCCc2c[nH]c3ccc(-n4cnnc4)cc23)CC1
 | 5.3 | 12 | 63 |  | NC1CCN(CCCc2c[nH]c3ccc(-n4cnnc4)cc23)CC1
 | 6 | 43 | 260 |  | CNS(=O)(=O)Cc1ccc2[nH]cc(CCCN3CCC(N[C@H](C)c4ccccc4)CC3)c2c1
 | 2.1 | 4.2 | 8.9 |  | CC(=O)Nc1ccc(CNCC2CCN(CCCc3c[nH]c4ccc(-n5cnnc5)cc34)CC2)cc1
 | 1.9 | 1.7 | 3.3 |  | c1ccc(NCC2CCN(CCCc3c[nH]c4ccc(-n5cnnc5)cc34)CC2)nc1
13 | 88 | 0.4 |  | 90 | C[C@@H](NC1CCN(CCCc2c[nH]c3ccc(-n4cnnc4)cc23)CC1)c1ccccc1
 | 4 | 35 | 140 |  | c1cncc(CNC2CCN(CCCc3c[nH]c4ccc(-n5cnnc5)cc34)CC2)c1
1.7 | 85 |  |  | 95 | OC[C@H](NC1CCN(CCCc2c[nH]c3ccc(-n4cnnc4)cc23)CC1)c1ccccc1
 | 11 | 1.6 | 18 |  | CN(CC1CCN(CCCc2c[nH]c3ccc(-n4cnnc4)cc23)CC1)S(=O)(=O)c1ccccc1

Compound | EC50 [1] [nM] | Selectivity [2] | IC50 [3] [nM] | IC50 [4] [nM] | Efficacy [5] [%]
c1cc2[nH]cc(CCN3CCCC3)c2cc1-n1cnnc1 |  | 9 |  |  | 
